Measurements reported in PubChem BioAssay.
Calls of active or inactive are those of the source.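 The calls were made as follows, unless noted: active = visual image review flags a hit and inhibition of aggregation exceeds 20%; inconclusive = visual hit but inhibition at or below 20%; inactive = no hit on visual image review.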

Tests used:
[1] = inhibitors of TNFa-induced NFkB p65 translocation, primary screen, imaging, HUVEC, MLSMR starter and 10KST1 sets (AID 438;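 active = inhibition above 20% together with a positive visual image hit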;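 also: compound added about 3h40 before a 20 min TNFalpha stimulation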;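 as to inhibition: signal is the nuclear over cytoplasmic p65 intensity ratio per well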); settings: HUVEC TNFa-induced p65 nuclear translocation; cell count: measured here: nuclei count (cytotoxicity indicator), at 2.08 µM; inhibition: at 2 µM, stronger effect = higher value, 0% TNFa-plus-vehicle, 100% no-TNFa wells
[2] = inhibitors of mutant huntingtin aggregation, primary screen, imaging, exon1htt(103Q)mCFP cells, high-content imaging (AID 483); settings: exon1htt(103Q)mCFP cell line, aggregate imaging, at 2 µM; inhibition of aggregation: stronger effect = higher value; nuclei count: measured here: cell count, toxicity;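 also: compound exposure lasted 3 days before fixation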;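 as to nuclei count: percent of the per-plate median nuclei count of sample wells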
[3] = inhibitors of E-selectin induction by TNFa, primary screen, imaging, HUVEC, immunofluorescence, MLSMR starter and 10KST1 sets (AID 487;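 active = visually confirmed hit in the image check and inhibition above 20%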;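 as to inhibition: signal is fraction of cell area covered by stained E-selectin grains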;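 as to nuclei count: 100% = median nuclei count of all wells on the same plate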); settings: HUVEC TNFalpha-induced E-selectin immunofluorescence imaging, at 2 µM; inhibition: stronger effect = higher value; nuclei count: measured here: cell number, toxicity
[4] = target: Voltage-gated potassium channel subunit beta-2 (Rattus norvegicus) (UniProt P62483); experiment: KvBeta enzyme negative modulators, primary screen, biochemical, NADPH fluorescence (AID 622;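 active = fluorescence slope higher than the sample average by over 3 SD, cut at about -0.22 in these data, passing the limit was not always enough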;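 also: slope of raw intensity against log time taken from 70 to 1610 s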); settings: recombinant KvBeta, 4-cyanobenzaldehyde reduction, at 10 µM, stronger effect = higher value
Voltage-gated potassium channel subunit beta-2 (Rattus norvegicus), sequence (P62483 whole entry, looked up): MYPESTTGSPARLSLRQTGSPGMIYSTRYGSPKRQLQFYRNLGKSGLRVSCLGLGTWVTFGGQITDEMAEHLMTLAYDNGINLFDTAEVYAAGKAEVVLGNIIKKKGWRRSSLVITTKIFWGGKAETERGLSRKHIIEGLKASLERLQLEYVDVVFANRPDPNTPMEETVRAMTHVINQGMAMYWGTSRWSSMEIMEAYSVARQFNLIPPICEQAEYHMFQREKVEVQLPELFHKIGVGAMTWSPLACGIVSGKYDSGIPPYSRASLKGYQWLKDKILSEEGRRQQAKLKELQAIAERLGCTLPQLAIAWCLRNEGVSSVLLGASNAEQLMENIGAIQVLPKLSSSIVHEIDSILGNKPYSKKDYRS

[5] = target: Voltage-gated potassium channel subunit beta-2 (Rattus norvegicus) (UniProt P62483); experiment: KvBeta positive modulators, primary screen, biochemical, NADPH fluorescence (AID 623;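 active = NADPH fluorescence slope more negative than the mean of all samples by about 3 SD, 99.7% confidence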;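 also: fluorescence intensity change per second fitted from 20 to 320 s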); settings: Recombinant KvBeta, NADPH fluorescence decrease slope, 10 min; at 10 µM; stronger effect = lower value
[6] = target: Muscarinic acetylcholine receptor M4 (Homo sapiens) (UniProt P08173); experiment: compounds altering M4/GIRK thallium flux, either direction, primary screen, M4 allosteric agonist project, cell-based, HEK293 M4/GIRK, BTC-AM (AID 625;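 active = fluorescence slope after compound addition differing from the mean of all tested samples at 99.7% confidence, mostly higher but some lower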;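 also: thallium influx through GIRK channels coupled to M4 in HEK293 cells with BTC-AM dye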); settings: at 10 µM, actives lie on both sides
Muscarinic acetylcholine receptor M4 (Homo sapiens), sequence (P08173 whole entry, looked up): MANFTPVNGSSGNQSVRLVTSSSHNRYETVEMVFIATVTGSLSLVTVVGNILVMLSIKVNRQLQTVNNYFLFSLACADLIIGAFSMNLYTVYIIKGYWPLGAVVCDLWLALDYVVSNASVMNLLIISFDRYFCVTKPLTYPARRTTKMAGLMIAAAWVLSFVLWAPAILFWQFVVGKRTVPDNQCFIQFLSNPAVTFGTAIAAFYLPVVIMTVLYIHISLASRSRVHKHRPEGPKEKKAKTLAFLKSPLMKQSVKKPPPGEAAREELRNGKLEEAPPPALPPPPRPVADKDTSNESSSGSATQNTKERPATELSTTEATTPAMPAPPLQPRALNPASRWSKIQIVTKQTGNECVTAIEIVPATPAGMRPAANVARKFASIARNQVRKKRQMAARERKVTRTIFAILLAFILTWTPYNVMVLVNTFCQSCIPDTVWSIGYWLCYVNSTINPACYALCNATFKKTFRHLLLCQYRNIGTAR
Procedure, shortened: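 Assay system: HEK293 cells with M4 receptor and GIRK channels / Controls: carbachol and DMSO controls / Schedule: 1 h dye loading, 2 min kinetic read / Technique: kinetic fluorescence with BTC-AM dye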

[7] = inhibitors of Sendai virus-induced IRF3 signaling, primary screen, TLR/RLR signaling modifier project, cell-based, Sendai virus stimulus, luciferase, 10K MLSCN set (AID 602276;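 active = inhibition at or above 50% at 10 µM; inactive = inhibition below 50%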;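 also: firefly luciferase from ISG56 promoter only with Renilla not read in this screen; 0% = Sendai virus plus DMSO and 100% = medium plus DMSO without virus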); settings: HEK293 RL24 IRF3 luciferase reporter, at 10 µM, stronger effect = higher value
[8] = inhibitors of poly I:C-induced TLR3 signaling, primary screen, cell-based, poly I:C stimulus, luciferase, 10K MLSCN set (AID 602277;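 active = inhibition of the reporter signal at or above 50%; inactive = inhibition below 50%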); settings: HEK293-TLR3 RL24 IRF3 luciferase reporter, at 10 µM, stronger effect = higher value

SMILES | cell count [1] | inhibition [1] | inhibition of aggregation [2] | nuclei count [2] [%] | inhibition [3] | nuclei count [3] [%] | fluorescence slope [4] | NADPH fluorescence slope [5] | fluorescence slope [6] | inhibition [7] | inhibition [8]
Cc1cccc(-c2noc(CCC(=O)Nc3ccccc3)n2)c1 | 430 | 9.5% (inactive) | 7.6% (inactive) | 92.6 | 68.5% (inactive) | 140 | -0.289 (inactive) | -2.3e-05 (inactive) | 0.00559 (inactive) | -7.26% (inactive) | -4.8% (inactive)
Cc1cc(Cl)c(S(=O)(=O)NC2CCCCC2)cc1OCC(=O)Nc1nncs1 | 308 | -21.3% (inactive) | -4.2% (inactive) | 107 | -32.9% (inactive) | 118 | -0.506 (inactive) | -3.4e-05 (inactive) | 0.00536 (inactive) | 13.4% (inactive) | 0.658% (inactive)
O=C(CCn1nc(-c2ccc(Cl)cc2)ccc1=O)N1CCN(c2ccccn2)CC1 | 244 | -0.9% (inactive) | 26.9% (inactive) | 100 | 36.1% (inactive) | 98.7 | -0.582 (inactive) | -8.6e-06 (inactive) | 0.00547 (inactive) | 7.53% (inactive) | 10.9% (inactive)
C=CCSc1nnc(-c2ccccc2NC(C)=O)c(=O)[nH]1 | 765 | -33.6% (inactive) | 8% (inactive) | 102 | -60.3% (inactive) | 107 | -0.468 (inactive) | -0.000277 (inactive) | 0.00542 (inactive) | -0.29% (inactive) | 9.66% (inactive)
CCOCCCNC(=O)C1CCN(C(=O)Nc2ccc(Cl)cc2)CC1 | 437 | -5% (inactive) | -2.7% (inactive) | 106 | -40.5% (inactive) | 90.7 | -0.324 (inactive) | -6.3e-05 (inactive) | 0.00707 (inactive) | 10.2% (inactive) | 21.5% (inactive)
COc1cccc(Oc2ccc(N)cc2)c1 | 716 | -0.6% (inactive) | 20.3% (inactive) | 102 | -54.1% (inactive) | 97.5 | -0.44 (inactive) | -0.000235 (active) | 0.00432 (inactive) | -0.294% (inactive) | -6.53% (inactive)
Cc1ccnc(NC(=O)CCC(=O)N(CC(=O)NC2CCCCC2)c2cccc(C)c2C)c1 | 426 | 4.4% (inactive) | -2.4% (inactive) | 103 | 28.9% (inactive) | 125 | -0.626 (inactive) | 3.3e-05 (inactive) | 0.00484 (inactive) | 13.1% (inactive) | 18.7% (inactive)
CN(C(=O)c1ccccn1)c1nnc(-c2ccncc2)s1 | 551 | 5% (inactive) | -7.6% (inactive) | 111 | -35.7% (inactive) | 109 | -0.267 (inactive) | -1.3e-05 (inactive) | 0.00597 (inactive) | 6.96% (inactive) | -3.15% (inactive)
COc1ccc(OC)c(N(CC(=O)N2CCN(c3cc(Cl)ccc3C)CC2)S(C)(=O)=O)c1 | 497 | -7.3% (inactive) | 23.1% (inactive) | 61.4 | -13.6% (inactive) | 105 | -0.572 (inactive) | -5.2e-05 (inactive) | 0.00582 (inactive) | 17% (inactive) | 24.6% (inactive)
Cc1c(Br)c(C(F)(F)F)nn1CC(=O)NCCN1CCOCC1 | 412 | 1.6% (inactive) | 0.2% (inactive) | 86.5 | -39.7% (inactive) | 114 | -0.553 (inactive) | -5.2e-05 (inactive) | 0.00496 (inactive) | 1.54% (inactive) | 21.8% (inactive)
O=C(c1ccc(NS(=O)(=O)c2cccs2)cc1)N1CCCCC1 | 287 | 5% (inactive) | -0.8% (inactive) | 74.9 | -31.7% (inactive) | 96.5 | -0.474 (inactive) | -3.6e-05 (inactive) | 0.00524 (inactive) | 0.00146% (inactive) | -12.6% (inactive)
COC(=O)Nc1ccc(C)cc1NC(=O)OC | 624 | -20.8% (inactive) | -13.1% (inactive) | 98.6 | 16% (inactive) | 86.5 | -0.574 (inactive) | 2.5e-05 (inactive) | 0.00692 (inactive) | -9.05% (inactive) | -6.68% (inactive)
CCCCN(CCCNC(=O)C1CCN(S(=O)(=O)CC)CC1)c1ccccc1 | 547 | 7.2% (inactive) | -2.7% (inactive) | 130 | -81.6% (inactive) | 165 | -0.441 (inactive) | 2.9e-05 (inactive) | 0.00466 (inactive) | 8.2% (inactive) | 25.8% (inactive)
O=c1c(F)cn(C2CCCO2)c(=O)n1Cc1c(F)cccc1Cl (centres undefined) | 738 | -7.1% (inactive) | -9.4% (inactive) | 103 | -114% (inactive) | 140 | -0.549 (inactive) | -1.3e-05 (inactive) | 0.00479 (inactive) | 5.15% (inactive) | 13.2% (inactive)
